Common to all, as to format: functional
The test system of test [1] is Mycobacterium tuberculosis. Put plainly: Antimicrobial activity against Mycobacterium tuberculosis. The essentials:
(§1)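 M. tuberculosis H37Rv was tested in Middlebrook 7H9 broth in a microplate Alamar Blue assay. Compounds were serially diluted on the plate to final concentrations of 100–0.2 µg/mL. Sealed plates were incubated at 37 °C for 5 days. A fresh 1:1 mix of Alamar Blue and 10% Tween 80 was then added, followed by 24 h more incubation. Blue wells were scored as no growth, pink as growth.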

The subject of the next test is A549. Put plainly: Cytotoxicity against human A549 cells after 24 hrs by MTT assay. An outline of the steps:
(§2)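 Cells seeded at 2×10^4/well, incubated overnight, then exposed 24 h to test concentrations. MTT (5 mg/mL stock) added, 3 h at 37 °C; formazan dissolved in DMSO, absorbance 570 nm. Percent viability inhibition relative to untreated control; IC50 from linear regression of the dose-response line.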
A general note: Tetrazolium assays rely on reduction of a dye to a coloured formazan, in cell work by metabolically active cells.

The nature of test [2]: Cytotoxicity against human MDA-MB cells after 24 hrs by MTT assay. The essentials:
as §2

For another test, the system named is Mycolicibacterium phlei. The test is described as follows: Antimicrobial activity against Mycobacterium phlei after 5 days by microplate Alamar Blue assay. To be noted: 120 h. An outline of the steps:
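Microplate Alamar Blue assay (MABA) in Middlebrook 7H9 broth, compounds serially diluted on plate to final 100–0.2 µg/mL. Plates sealed and incubated 37 °C for 5 days, then 1:1 Alamar Blue/10% Tween 80 added and incubated 24 h more. Blue scored as no growth, pink as growth.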
A general note: Resazurin is reduced to fluorescent resorufin, in cell work by metabolically active cells.

In test [3] the test system is Mycobacterium tuberculosis. The test is described as follows: Antimicrobial activity against Mycobacterium tuberculosis H37Rv after 5 days by microplate Alamar Blue assay. To be noted: 120 h. The essentials: as §1
Test [4] concerns Mycobacterium tuberculosis. The test is described as follows: Antimicrobial activity against Mycobacterium tuberculosis ATCC 27294 by microplate Alamar Blue assay. The essentials: as §1

Structures are written as SMILES. Values after ≈ are worked out from the molar mass of the structure shown.

For the compound `Cc1cc(=O)oc2cc(OCc3cn(Cc4cc(=O)oc5ccc6ccccc6c45)nn3)ccc12`, the MIC in test [1] came out at 6.25 µg/mL (≈ 13.4 µM).

Consider `Cc1cc(=O)oc2cc(OCc3cn(Cc4cc(=O)oc5cc(Cl)ccc45)nn3)ccc12`, for which the MIC in test [1] came out at 6.25 µg/mL (≈ 13.9 µM).

For the compound `O=c1cc(COc2cccc(I)c2)c2cc(Br)ccc2o1`, the MIC against A549 was determined as 6.25 µg/mL (≈ 13.7 µM); in test [2], 6.25 µg/mL (≈ 13.7 µM); with Mycolicibacterium phlei, 6.25 µg/mL (≈ 13.7 µM); in test [3], 12.5 µg/mL (≈ 27.3 µM).

Consider `Cc1ccc2oc(=O)cc(COc3ccc(I)cc3)c2c1`, for which the MIC (with A549; in test [2]; in the test with Mycolicibacterium phlei; in test [3]) was 12.5 µg/mL (≈ 31.9 µM) each time.

With `Cc1ccc2c(COc3ccc(I)cc3)cc(=O)oc2c1`, the MIC against A549 stood at 12.5 µg/mL (≈ 31.9 µM); in test [2], 12.5 µg/mL (≈ 31.9 µM); with Mycolicibacterium phlei it was 12.5 µg/mL (≈ 31.9 µM); in test [3] it was 25 µg/mL (≈ 63.7 µM).

On to `Cc1ccc2c(COc3ccc(I)cc3)cc(=O)oc2c1C`, for which the MIC (against A549; in test [2]; against Mycolicibacterium phlei; in test [3]) was 12.5 µg/mL (≈ 30.8 µM) throughout.

Take `COc1ccc2oc(=O)cc(COc3ccc(I)cc3)c2c1`: the MIC with A549 came out at 6.25 µg/mL (≈ 15.3 µM); in test [2], 25 µg/mL (≈ 61.2 µM); with Mycolicibacterium phlei it was 12.5 µg/mL (≈ 30.6 µM); in test [3], 25 µg/mL (≈ 61.2 µM).

For the compound `COc1ccc2c(COc3ccc(I)cc3)cc(=O)oc2c1`, the MIC with A549 turned out to be 6.25 µg/mL (≈ 15.3 µM); in test [2] it was 25 µg/mL (≈ 61.2 µM); in the test on Mycolicibacterium phlei it was 12.5 µg/mL (≈ 30.6 µM); in test [3] it was 25 µg/mL (≈ 61.2 µM).

In the case of `O=c1cc(COc2ccc(I)cc2)c2c(ccc3ccccc32)o1`, the MIC against A549 came to 6.25 µg/mL (≈ 14.6 µM); in test [2] it was 25 µg/mL (≈ 58.4 µM); against Mycolicibacterium phlei it was 25 µg/mL (≈ 58.4 µM); in test [3], 25 µg/mL (≈ 58.4 µM).

Turning to `O=c1cc(COc2ccc(I)cc2)c2ccc3ccccc3c2o1`, the MIC is 6.25 µg/mL (≈ 14.6 µM) in the test with A549, 25 µg/mL (≈ 58.4 µM) in test [2], 25 µg/mL (≈ 58.4 µM) against Mycolicibacterium phlei and 25 µg/mL (≈ 58.4 µM) in test [3].

Turning to `O=c1cc(COc2ccc(I)cc2)c2cc(Cl)ccc2o1`, the MIC against A549 was 3.12 µg/mL (≈ 7.57 µM); in test [2] it was 1.56 µg/mL (≈ 3.78 µM); with Mycolicibacterium phlei it was 3.12 µg/mL (≈ 7.57 µM); in test [3], 1.56 µg/mL (≈ 3.78 µM).

Take `O=c1cc(COc2ccc(I)cc2)c2ccc(Cl)cc2o1`: the MIC in the test with A549 worked out at 3.12 µg/mL (≈ 7.57 µM); in test [2], 1.56 µg/mL (≈ 3.78 µM); against Mycolicibacterium phlei it was 3.12 µg/mL (≈ 7.57 µM); in test [3] it was 1.56 µg/mL (≈ 3.78 µM).

Turning to `O=c1cc(COc2ccc(I)cc2)c2cc(Br)ccc2o1`, the MIC stood at 3.12 µg/mL (≈ 6.84 µM) against A549, 3.12 µg/mL (≈ 6.84 µM) in test [2], 6.25 µg/mL (≈ 13.7 µM) in the test with Mycolicibacterium phlei and 6.25 µg/mL (≈ 13.7 µM) in test [3].

`O=C(N/N=C/c1cccc(O)c1)c1cc2ccccc2oc1=O` came in with an MIC in test [1] of 50 µg/mL (≈ 162 µM).

In test [1], `Cc1cc(=O)oc2cc(OCc3cn(Cc4cc(=O)oc5ccc(Cl)cc45)nn3)ccc12` showed an MIC of 6.25 µg/mL (≈ 13.9 µM).

Regarding `Cc1ccc2oc(=O)cc(COc3ccccc3I)c2c1`, the MIC in the test on A549 was 50 µg/mL (≈ 127 µM); in test [2], 12.5 µg/mL (≈ 31.9 µM); against Mycolicibacterium phlei, over 100 µg/mL; in test [3] it was 12.5 µg/mL (≈ 31.9 µM).

Take `Cc1ccc2c(COc3ccccc3I)cc(=O)oc2c1`: the MIC with A549 is 50 µg/mL (≈ 127 µM); in test [2], 12.5 µg/mL (≈ 31.9 µM); against Mycolicibacterium phlei, over 100 µg/mL; in test [3], 12.5 µg/mL (≈ 31.9 µM).

On to `Cc1ccc2c(COc3ccccc3I)cc(=O)oc2c1C`, for which the MIC against A549 stood at 50 µg/mL (≈ 123 µM); in test [2] it was 25 µg/mL (≈ 61.5 µM); in the test with Mycolicibacterium phlei, 50 µg/mL (≈ 123 µM); in test [3], 25 µg/mL (≈ 61.5 µM).

As to `COc1ccc2oc(=O)cc(COc3ccccc3I)c2c1`, the MIC was found to be 25 µg/mL (≈ 61.2 µM) in the test on A549, 25 µg/mL (≈ 61.2 µM) in test [2], 50 µg/mL (≈ 122 µM) in the test on Mycolicibacterium phlei and 12.5 µg/mL (≈ 30.6 µM) in test [3].

In the case of `COc1ccc2c(COc3ccccc3I)cc(=O)oc2c1`, the MIC amounted to 25 µg/mL (≈ 61.2 µM) against A549, 25 µg/mL (≈ 61.2 µM) in test [2], 50 µg/mL (≈ 122 µM) with Mycolicibacterium phlei and 12.5 µg/mL (≈ 30.6 µM) in test [3].

Consider `O=c1cc(COc2ccccc2I)c2c(ccc3ccccc32)o1`, for which the MIC with A549 was determined as 25 µg/mL (≈ 58.4 µM); in test [2], 25 µg/mL (≈ 58.4 µM); against Mycolicibacterium phlei, 50 µg/mL (≈ 117 µM); in test [3], 50 µg/mL (≈ 117 µM).

Consider `O=c1cc(COc2ccccc2I)c2ccc3ccccc3c2o1`, for which the MIC in the test on A549 amounted to 25 µg/mL (≈ 58.4 µM); in test [2], 25 µg/mL (≈ 58.4 µM); against Mycolicibacterium phlei, 50 µg/mL (≈ 117 µM); in test [3], 50 µg/mL (≈ 117 µM).

On to `O=c1cc(COc2ccccc2I)c2cc(Cl)ccc2o1`, for which the MIC came out at 12.5 µg/mL (≈ 30.3 µM) with A549, 12.5 µg/mL (≈ 30.3 µM) in test [2], 25 µg/mL (≈ 60.6 µM) in the test on Mycolicibacterium phlei and 6.25 µg/mL (≈ 15.1 µM) in test [3].

Consider `O=c1cc(COc2ccccc2I)c2ccc(Cl)cc2o1`, for which the MIC against A549 amounted to 12.5 µg/mL (≈ 30.3 µM); in test [2], 12.5 µg/mL (≈ 30.3 µM); in the test with Mycolicibacterium phlei, 25 µg/mL (≈ 60.6 µM); in test [3] it was 6.25 µg/mL (≈ 15.1 µM).

In the case of `O=c1cc(COc2ccccc2I)c2cc(Br)ccc2o1`, the MIC with A549 amounted to 12.5 µg/mL (≈ 27.3 µM); in test [2], 12.5 µg/mL (≈ 27.3 µM); against Mycolicibacterium phlei, 50 µg/mL (≈ 109 µM); in test [3], 6.25 µg/mL (≈ 13.7 µM).

With `Cc1ccc2oc(=O)cc(COc3cccc(I)c3)c2c1`, the MIC with A549 worked out at 25 µg/mL (≈ 63.7 µM); in test [2], 25 µg/mL (≈ 63.7 µM); in the test with Mycolicibacterium phlei, 12.5 µg/mL (≈ 31.9 µM); in test [3] it was 25 µg/mL (≈ 63.7 µM).

On to `Cc1ccc2c(COc3cccc(I)c3)cc(=O)oc2c1`, for which the MIC with A549 was 25 µg/mL (≈ 63.7 µM); in test [2], 25 µg/mL (≈ 63.7 µM); in the test with Mycolicibacterium phlei, 12.5 µg/mL (≈ 31.9 µM); in test [3] it was 25 µg/mL (≈ 63.7 µM).

Take `Cc1ccc2c(COc3cccc(I)c3)cc(=O)oc2c1C`: the MIC (against A549; in test [2]; against Mycolicibacterium phlei; in test [3]) was 25 µg/mL (≈ 61.5 µM) each time.

For the compound `COc1ccc2oc(=O)cc(COc3cccc(I)c3)c2c1`, the MIC was 12.5 µg/mL (≈ 30.6 µM) against A549, 50 µg/mL (≈ 122 µM) in test [2], 50 µg/mL (≈ 122 µM) against Mycolicibacterium phlei and 25 µg/mL (≈ 61.2 µM) in test [3].

Turning to `COc1ccc2c(COc3cccc(I)c3)cc(=O)oc2c1`, the MIC was determined as 12.5 µg/mL (≈ 30.6 µM) in the test with A549, 50 µg/mL (≈ 122 µM) in test [2], 50 µg/mL (≈ 122 µM) with Mycolicibacterium phlei and 25 µg/mL (≈ 61.2 µM) in test [3].

Consider `O=c1cc(COc2cccc(I)c2)c2c(ccc3ccccc32)o1`, for which the MIC against A549 stood at 12.5 µg/mL (≈ 29.2 µM); in test [2], 50 µg/mL (≈ 117 µM); against Mycolicibacterium phlei, 25 µg/mL (≈ 58.4 µM); in test [3] it was 25 µg/mL (≈ 58.4 µM).

For `O=c1cc(COc2cccc(I)c2)c2ccc3ccccc3c2o1`, the MIC worked out at 12.5 µg/mL (≈ 29.2 µM) against A549, 50 µg/mL (≈ 117 µM) in test [2], 25 µg/mL (≈ 58.4 µM) with Mycolicibacterium phlei and 25 µg/mL (≈ 58.4 µM) in test [3].

In the case of `O=c1cc(COc2cccc(I)c2)c2cc(Cl)ccc2o1`, the MIC in the test with A549 is 6.25 µg/mL (≈ 15.1 µM); in test [2] it was 6.25 µg/mL (≈ 15.1 µM); with Mycolicibacterium phlei, 6.25 µg/mL (≈ 15.1 µM); in test [3], 12.5 µg/mL (≈ 30.3 µM).

Regarding `O=c1cc(COc2cccc(I)c2)c2ccc(Cl)cc2o1`, the MIC in the test on A549 amounted to 6.25 µg/mL (≈ 15.1 µM); in test [2], 6.25 µg/mL (≈ 15.1 µM); in the test with Mycolicibacterium phlei, 6.25 µg/mL (≈ 15.1 µM); in test [3], 12.5 µg/mL (≈ 30.3 µM).

As to `O=C(Cc1cc(=O)oc2cc(O)ccc12)N/N=C/c1cccc([N+](=O)[O-])c1`, the MIC in test [4] worked out at 6.25 µg/mL (≈ 17 µM).

As to `NC(=O)c1cnccn1` [PYRAZINAMIDE], the MIC (against Mycolicibacterium phlei; in test [3]) was 3.12 µg/mL (≈ 25.4 µM) throughout.

Turning to `CN[C@@H]1[C@H](O[C@H]2[C@H](O[C@H]3[C@H](O)[C@@H](O)[C@H](N=C(N)N)[C@@H](O)[C@@H]3N=C(N)N)O[C@@H](C)[C@]2(O)C=O)O[C@@H](CO)[C@H](O)[C@H]1O` [STREPTOMYCIN], the MIC (against Mycolicibacterium phlei; in test [3]) was 6.25 µg/mL (≈ 10.7 µM) throughout.
